proCasp7 act = procaspase-7 activators, primary screen, counter-screen for procaspase-3 activator project, biochemical, absorbance, HTS, human; Caspase-7 (Homo sapiens), P55210; recombinant procaspase-7, Ac-DEVD-pNA absorbance 405 nm; D23A/D198A/D206A triple mutant, cannot self-cleave; scale: DMSO 0, 5 µM enzyme 100; activation, % at 8.5 µM; 330,000 tested, 0.093% active; AID 463210, 2010;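 active = percent activation above the screen-wide mean plus 3 SD, cut at about 25% in these data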
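Detection: p-Nitroaniline absorbance at 405 nm, read at 0 and 120 min; system: Uncleavable procaspase-7 mutant enzyme; evaluation: % activation from two-timepoint absorbance difference, scaled to controls; times: 1 h enzyme–compound preincubation and 2 h substrate reaction, both 25 °C; buffer or medium: Zinc-free HEPES pH 7.4 with 300 mM NaCl, 0.01% Triton X-100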
PP5 inh = PP5 phosphatase inhibitors, primary screen, biochemical, fluorescence; Serine/threonine-protein phosphatase 5 (Homo sapiens), P53041; 320,000 tested, 0.18% active; purified PP5c, OMFP substrate fluorescence; inhibition, % at 6.7 µM; AID 1987, 2009;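 active = inhibition above the campaign's mean inhibition across all tested compounds plus 3 SD, cut at about 9.5% in these data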
procasp3 activ = activators of human procaspase-3 D3A mutant, primary screen, biochemical, absorbance, PC-3 D3A mutant, single concentration | Caspase-3 (Homo sapiens), P42574 | recombinant procaspase-3 D3A, Ac-DEVD-pNA absorbance 405 nm | activation, % at 8.5 µM | 330,000 tested, 0.11% active | AID 463141, 2010;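 active = activation above the mean of all tested compounds plus 3 SD, cut at about 21% in these data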
Target sequence (P42574 whole entry D9A/D28A/D175A): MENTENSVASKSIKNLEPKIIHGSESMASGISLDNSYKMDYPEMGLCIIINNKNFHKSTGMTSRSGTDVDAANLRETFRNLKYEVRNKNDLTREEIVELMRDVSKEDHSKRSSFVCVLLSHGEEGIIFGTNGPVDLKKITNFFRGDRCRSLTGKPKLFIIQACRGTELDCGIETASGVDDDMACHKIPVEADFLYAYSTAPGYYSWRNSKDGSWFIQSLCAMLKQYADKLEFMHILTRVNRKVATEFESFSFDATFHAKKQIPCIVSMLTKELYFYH
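Test system: Procaspase-3 D3A mutant, all three cleavage aspartates alanine | Dosing: Single dose, 8.5 µM nominal compound, 0.8% DMSO | Schedule: 1 h preincubation, 2 h reaction | Technique: 405 nm absorbance of p-nitroaniline, reads at 0 and 120 min | Repeats: One well per compound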
PP1 counter = PP1-alpha phosphatase inhibitors, primary screen, counter-screen for PP5 inhibitor project, biochemical, fluorescence, OMFP substrate, single point; purified PP1alpha; AID 2235, 2010; Serine/threonine-protein phosphatase PP1-alpha catalytic subunit (Homo sapiens), P62136; 320,000 tested, 0.9% active; inhibition, % at 6.7 µM;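 active = inhibition above the mean inhibition of all tested compounds plus 3 SD, computed separately for each screening campaign, cut at about 15% in these data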
Target sequence (P62136 whole entry, looked up): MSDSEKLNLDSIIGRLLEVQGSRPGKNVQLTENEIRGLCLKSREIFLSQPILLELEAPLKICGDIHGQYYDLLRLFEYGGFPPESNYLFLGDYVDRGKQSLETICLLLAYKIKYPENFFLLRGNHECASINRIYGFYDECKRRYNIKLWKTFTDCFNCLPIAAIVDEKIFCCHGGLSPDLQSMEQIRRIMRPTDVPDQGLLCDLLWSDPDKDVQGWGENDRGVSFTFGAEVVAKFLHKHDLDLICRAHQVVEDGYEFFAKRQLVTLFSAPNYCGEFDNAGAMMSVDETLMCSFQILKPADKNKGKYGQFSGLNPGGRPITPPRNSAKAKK
PP1 confirm = PP1 phosphatase inhibitors, confirmation, biochemical, fluorescence, OMFP substrate, triplicate | shares compounds with PP1 counter | purified PP1alpha | inhibition, % at 6.7 µM | 1,900 tested, 52% active;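 active = mean PP1 inhibition above a set limit taken from the earlier primary screen, cut at about 15% in these data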
PP5 inh counter = PP5 phosphatase inhibition by PP1 hits, confirmation, counter-screen for PP1 inhibitor project, biochemical, fluorescence, triplicate; 1,900 tested, 4% active; shares compounds with PP1 counter; purified PP5c, OMFP fluorescence; inhibition, % at 6.7 µM;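 active = mean PP5 inhibition over triplicate wells above about 9.5% taken from the earlier PP1 screen, limit read from the data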
A number is an active result; – = inactive; · = not tested or not shown. Most compounds without a hit are left out; they make up all but 1.2% or so of the library.

SMILES | proCasp7 act | PP5 inh | procasp3 activ | PP1 counter | PP1 confirm | PP5 inh counter
O=c1cc(-c2ccc(O)c(-c3c(O)cc(O)c4c(=O)cc(-c5ccc(O)cc5)oc34)c2)oc2cc(O)cc(O)c12 | – | – | – | 30.8 | 21.1 | –
COc1ccc2cc(C[C@@H]3CC[C@@H](CO)O3)ccc2c1 | – | · | – | · | · | ·
C#CCOCCOCCOCCNc1nc(N2CCN(C(=O)[C@H]([C@@H](C)CC)n3cc([C@@H](N)CO)nn3)CC2)nc(N2CCN(C(=O)[C@H](Cc3cc4ccccc4[nH]3)n3cc([C@@H](N)Cc4ccc(O)cc4)nn3)CC2)n1 | – | – | – | 24 | – | –
COc1ccc(/C(C)=N\NC(=O)CSc2nnc(C)s2)cc1 | – | – | – | 19 | – | –
COC(=O)C1=C(C(=O)OC)C2(OC1c1ccccc1C)C(=O)c1ccccc1C2=O (stereo unspecified) | – | – | – | – | · | ·
Fc1ccc(-[n+]2nc(Nc3ccccc3)sc2-c2c3ccccc3cc3ccccc23)cc1 | – | – | – | 21.5 | – | –
CC1CCCN(C(=O)CSc2nnc3ccccn23)C1 (stereo unspecified) | – | – | – | – | · | ·
CCC(CO)Oc1cc(NCc2ccccn2)c2ncn(C(C)C)c2c1 (stereo unspecified) | – | · | – | · | · | ·
CCOC(=O)CC1(NC(=O)C2CCC(=O)N(CCc3ccccc3)C2)CCCCC1 (stereo unspecified) | – | – | – | 20.2 | – | –
COc1cc([N+](=O)[O-])cc(/C=N/NC(=O)C(C)Nc2cccc3ccccc23)c1O (stereo unspecified) | – | – | – | 22.8 | 33.1 | –
CCN(CC)CCNC(=O)C(=O)Nc1cc2c3c(c1)CCN3C(=O)CC2 | – | – | – | 18 | – | –
COc1ccccc1Nc1nc2ccc(C)cc2cc1C#N | – | – | – | – | · | ·
COc1ccc2c(Cl)c(C(=O)N/N=C/c3ccc4c(c3)OCO4)sc2c1 | – | – | – | 19.5 | 48.2 | –
COc1cc(/C=C/C(=O)Nc2nnc(C(C)(C)C)s2)cc(OC)c1OC | – | – | – | – | · | ·
COc1ccc2nc(N3C(=O)C(O)=C(C(=O)c4ccco4)C3c3ccccc3OC)sc2c1 (stereo unspecified) | – | – | – | 29 | 20 | –
Cc1ccc(C)n1-n1c(C)nc2scc(-c3ccccc3)c2c1=O | – | – | – | – | · | ·
C/C(N)=C(/C#N)C(=O)CSc1nnc(Nc2cccc(C)c2C)s1 | – | – | – | – | · | ·
O=C(OCC1OC(n2ncc(=O)[nH]c2=O)C(OC(=O)c2ccccc2)C1OC(=O)c1ccccc1)c1ccccc1 (stereo unspecified) | – | – | – | 24.0 | 21.9 | –
COc1cc(/C=C2\SC(N)=NC2=O)ccc1OCC(=O)Nc1ccc(C)cc1 | – | – | – | 20.9 | 18.5 | –
Cc1ccc(/C=C2\C(=O)ON=C2c2ccccc2)o1 | – | – | – | – | · | ·
COc1ccc2sc(-c3ccc(SC)cc3)c(C#CC(C)(C)O)c2c1 | – | – | – | – | · | ·
Cc1ccc2nc(N3C(=O)C(O)=C(C(=O)c4ccc(C)o4)C3c3ccc(O)cc3)sc2c1 (stereo unspecified) | – | – | – | 30 | 21 | –
Cc1cc(/C=C\c2ccc3cc(N(C)C)ccc3[n+]2C)c(C)n1-c1ccccc1 | – | – | – | 34.1 | – | –
COc1cc(C2C(C(=O)c3ccc(C)o3)=C(O)C(=O)N2c2cc(C)on2)cc(Br)c1O (stereo unspecified) | – | – | – | – | · | ·
CNC(=O)CN(c1ccc(Oc2ccccc2)cc1)S(=O)(=O)c1ccc(C)cc1 | – | – | – | – | · | ·
SMILES | proCasp7 act | PP5 inh | procasp3 activ | PP1 counter | PP1 confirm | PP5 inh counter
N=C1C(c2nc3ccccc3s2)=C(O)CN1NC(=O)c1ccccc1[N+](=O)[O-] | – | – | – | 21.4 | 25.3 | –
CC(=O)Nc1ccc(Nc2nc(-c3ccccc3)nc3ccccc23)cc1 | – | – | – | – | · | ·
O=C(Cc1cc(=O)[nH][nH]1)N/N=C/C=C/c1ccccc1 | – | – | – | 19 | – | –
c1ccc(CNc2nc(NCc3ccccc3)c3ccccc3n2)cc1 | – | – | – | 34 | 23 | –
Cc1ccc(N2N=C(c3ccc(F)cc3)CC2c2ccco2)cc1 (stereo unspecified) | – | – | – | – | · | ·
CC(C)(C)c1ccc(C(=O)N2CCN(CCNC(=O)C(=O)NCc3ccccc3)CC2)cc1 | – | – | – | – | · | ·
Cc1ccc(N2CC(C(=O)OCC(=O)NNC(=O)c3ccccc3)CC2=O)cc1 (stereo unspecified) | – | – | – | 35 | – | –
C=C(C)C(=O)Nc1cccc(C2=NOC3(C2)C[C@H](C(N)=O)N(C(=O)CC)C3)c1 (stereo partly specified) | – | – | – | – | · | ·
O=C(Nc1ccc2oc(-c3ccccc3Cl)nc2c1)c1ncn[nH]1 | – | – | – | 18.9 | – | –
Fc1cccc(Cl)c1CSc1ccc(-c2cccnc2)nn1 | – | – | – | 58 | – | –
COc1cc(OC)c(NC(=O)CNC(=O)Cn2ccc3ccccc3c2=O)cc1Cl | – | – | – | – | · | ·
N#Cc1c(-c2c(Cl)cccc2Cl)noc1/C=C/Nc1ccc(C(=O)O)cc1 | – | – | – | – | · | ·
CN(C)/C=C/c1onc(-c2c(Cl)cccc2Cl)c1C#N | – | – | – | 35 | – | –
CC(C)c1c(C(=O)N/N=C/c2ccc3c(c2)OCO3)nnn1-c1nonc1N | – | – | – | – | · | ·
COc1ccc(C2C(C(=O)c3ccc(C)o3)=C(O)C(=O)N2Cc2cccnc2)cc1OC (stereo unspecified) | – | – | – | – | · | ·
Cc1ccc(Cn2cc(S(=O)(=O)c3ccc(C(C)C)cc3)c(=O)c3cc4c(cc32)OCO4)cc1 | – | – | – | 18.3 | 17.9 | –
C/C=C(/C)C(=O)Nc1cccc(C2=NOC3(C2)C[C@H](C(N)=O)N(C(=O)c2ccccc2)C3)c1 (stereo partly specified) | – | – | – | 41.6 | – | –
N#Cc1c(-c2ccccc2)c(-c2ccccc2)nn(CC(=O)NNC(=O)Nc2ccc(Cl)c(Cl)c2)c1=O | – | – | – | 23 | – | –
Cc1nn(CC(=O)N2CCN(S(=O)(=O)c3ccccc3)CC2)c(C)c1[N+](=O)[O-] | – | – | – | – | · | ·
C#CCNC(=O)C1=C[C@H](C)C[C@H](OCc2ccc(CO)cc2)O1 | – | – | – | – | · | ·
O=c1cc2oc3cc(O)c(O)cc3c(-c3ccccc3[N+](=O)[O-])c-2cc1O | – | – | – | 26 | – | –
COc1ccc(C(Sc2ccccc2)c2ccccc2)cc1OC (stereo unspecified) | – | – | – | – | · | ·
O=c1cc(-c2ccccc2Cl)oc2c(NS(=O)(=O)c3ccccc3OC(F)(F)F)ccc(O)c12 | – | – | – | 24.2 | – | –

Source: PubChem (The Scripps Research Institute Molecular Screening Center)
